Results: ChEMBL document CHEMBL4350954, “Identification of Thienopyrimidine Scaffold as an Inhibitor of the ABC Transport Protein ABCC1 (MRP1) and Related Transporters Using a Combined Virtual Screening Approach” (J Med Chem, 2019)

Legend:
[1] = Growth inhibition of MDCK2 cells co-expressing MDR1 (unknown origin) incubated for 72 hrs by MTT assay; format: ADME, cell-based, Canis lupus familiaris, MDCK-II; settings: dog
Outline: (§1)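 MTT-based cytotoxicity assay giving GI50 of the compound alone in each listed parental, selected or transfected cell line.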

[2] = molecular target: T1, Multidrug resistance-associated protein 1 (Homo sapiens, UniProt P33527); assay: Reversal of ABCC1-mediated multidrug resistance in human H69AR cells assessed as resistance factor by measuring [GI50(resistant cell line without or with compound)/ GI50(sensitive cell line)] at 5 uM incubated for 72 hrs by MTT assay (reference value: 8.2); format: cell-based
T1 sequence (P33527 whole entry): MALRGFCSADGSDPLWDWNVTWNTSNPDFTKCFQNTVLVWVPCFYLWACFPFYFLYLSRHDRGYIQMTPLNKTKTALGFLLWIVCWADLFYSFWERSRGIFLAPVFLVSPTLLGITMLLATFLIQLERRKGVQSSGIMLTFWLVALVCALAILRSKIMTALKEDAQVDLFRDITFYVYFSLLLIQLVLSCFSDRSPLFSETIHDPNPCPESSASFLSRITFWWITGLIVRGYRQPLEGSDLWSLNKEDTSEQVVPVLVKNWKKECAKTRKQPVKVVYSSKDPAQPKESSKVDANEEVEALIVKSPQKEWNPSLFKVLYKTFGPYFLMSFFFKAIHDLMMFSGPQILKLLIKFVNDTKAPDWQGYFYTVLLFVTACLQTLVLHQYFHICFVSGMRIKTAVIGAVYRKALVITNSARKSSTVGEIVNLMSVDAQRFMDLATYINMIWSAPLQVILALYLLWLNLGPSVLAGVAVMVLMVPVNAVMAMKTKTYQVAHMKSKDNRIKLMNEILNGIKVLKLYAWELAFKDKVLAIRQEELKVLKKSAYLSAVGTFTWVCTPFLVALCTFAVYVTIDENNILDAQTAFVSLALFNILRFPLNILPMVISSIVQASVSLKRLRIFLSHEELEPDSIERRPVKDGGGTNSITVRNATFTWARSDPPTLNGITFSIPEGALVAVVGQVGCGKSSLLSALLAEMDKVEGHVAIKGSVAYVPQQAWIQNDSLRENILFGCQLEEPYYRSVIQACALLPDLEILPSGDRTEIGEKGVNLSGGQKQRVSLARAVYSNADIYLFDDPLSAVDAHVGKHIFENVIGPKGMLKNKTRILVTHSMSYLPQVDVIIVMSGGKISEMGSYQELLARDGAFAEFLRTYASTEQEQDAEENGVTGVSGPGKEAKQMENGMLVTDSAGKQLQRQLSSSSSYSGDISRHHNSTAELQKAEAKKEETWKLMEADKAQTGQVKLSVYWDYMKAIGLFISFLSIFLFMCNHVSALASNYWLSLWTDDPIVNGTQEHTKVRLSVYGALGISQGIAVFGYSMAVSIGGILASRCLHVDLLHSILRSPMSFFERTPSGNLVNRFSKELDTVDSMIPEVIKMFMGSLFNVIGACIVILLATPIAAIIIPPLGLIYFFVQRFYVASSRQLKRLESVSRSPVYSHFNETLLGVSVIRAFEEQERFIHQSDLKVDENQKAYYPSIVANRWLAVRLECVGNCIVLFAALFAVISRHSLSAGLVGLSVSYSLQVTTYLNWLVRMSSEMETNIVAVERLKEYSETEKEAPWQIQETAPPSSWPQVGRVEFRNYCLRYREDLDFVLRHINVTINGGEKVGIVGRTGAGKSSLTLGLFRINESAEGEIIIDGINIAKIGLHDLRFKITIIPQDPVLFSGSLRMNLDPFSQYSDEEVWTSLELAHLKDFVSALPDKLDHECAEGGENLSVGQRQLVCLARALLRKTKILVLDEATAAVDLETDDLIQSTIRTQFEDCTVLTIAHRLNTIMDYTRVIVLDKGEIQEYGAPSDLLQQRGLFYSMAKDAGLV

ABCG2 (BCRP) = molecular target: T2, ABCG2 (BCRP) (Homo sapiens, UniProt Q9UNQ0); assay: Inhibition of ABCG2 (unknown origin) expressed in MDCK2 cells co-expressing BCRP (unknown origin) assessed as effect on pheophorbide A accumulation at 10 uM pre-incubated for 20 mins followed by pheophorbide A addition and measured after 120 mins by flow cytometric analysis relative to Ko143; format: cell-based; settings: probe pheophorbide A
T2 sequence (Q9UNQ0 whole entry): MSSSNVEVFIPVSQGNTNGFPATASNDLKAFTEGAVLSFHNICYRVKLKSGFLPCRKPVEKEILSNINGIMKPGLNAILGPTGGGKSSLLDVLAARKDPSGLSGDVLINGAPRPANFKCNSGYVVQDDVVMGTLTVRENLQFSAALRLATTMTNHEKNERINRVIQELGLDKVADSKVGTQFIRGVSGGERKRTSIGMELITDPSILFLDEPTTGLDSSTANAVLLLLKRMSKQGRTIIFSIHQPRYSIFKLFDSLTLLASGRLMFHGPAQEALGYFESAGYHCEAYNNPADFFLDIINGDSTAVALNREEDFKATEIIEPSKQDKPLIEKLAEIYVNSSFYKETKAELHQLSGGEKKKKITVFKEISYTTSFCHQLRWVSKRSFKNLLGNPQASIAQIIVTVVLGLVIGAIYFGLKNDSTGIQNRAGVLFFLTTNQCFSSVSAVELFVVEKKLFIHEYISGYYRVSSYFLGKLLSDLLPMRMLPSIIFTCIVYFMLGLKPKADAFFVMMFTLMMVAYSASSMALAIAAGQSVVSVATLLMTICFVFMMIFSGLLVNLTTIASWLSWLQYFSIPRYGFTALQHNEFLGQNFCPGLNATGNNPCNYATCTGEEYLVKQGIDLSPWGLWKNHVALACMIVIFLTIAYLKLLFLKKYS
Outline: (§2)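 Pheophorbide A accumulation assay in ABCG2-transfected MDCK II BCRP cells. Ko143 at 10 µM set 100% and no compound set 0%. Screening was at 10 µM; compounds reaching >20% (+SEM) got IC50 curves constrained to the Ko143 maximum at 10 µM. Values are reported as mean ± SEM.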

[3] = molecular target: T3, Broad substrate specificity ATP-binding cassette transporter ABCG2 (Homo sapiens, UniProt Q9UNQ0); assay: (§3) Reversal of ABCG2 (unknown origin)-mediated multidrug resistance in MDCK2 cells co-expressing BCRP (unknown origin) assessed as resistance factor by measuring [GI50(resistant cell line without or with compound)/ GI50(sensitive cell line)] at 1 uM incubated for 72 hrs by MTT assay (reference value: 27); format: cell-based
T3 sequence (Q9UNQ0 whole entry): T2 sequence (Q9UNQ0 whole entry)

[4] = molecular target: T4, ATP-dependent translocase ABCB1 (Homo sapiens, UniProt P08183); assay: Inhibition of ABCB1 in human A2780/ADR cells preincubated for 30 mins followed by calcein AM addition and measured at 60 secs time interval by fluorescence assay; format: cell-based
T4 sequence (P08183 whole entry): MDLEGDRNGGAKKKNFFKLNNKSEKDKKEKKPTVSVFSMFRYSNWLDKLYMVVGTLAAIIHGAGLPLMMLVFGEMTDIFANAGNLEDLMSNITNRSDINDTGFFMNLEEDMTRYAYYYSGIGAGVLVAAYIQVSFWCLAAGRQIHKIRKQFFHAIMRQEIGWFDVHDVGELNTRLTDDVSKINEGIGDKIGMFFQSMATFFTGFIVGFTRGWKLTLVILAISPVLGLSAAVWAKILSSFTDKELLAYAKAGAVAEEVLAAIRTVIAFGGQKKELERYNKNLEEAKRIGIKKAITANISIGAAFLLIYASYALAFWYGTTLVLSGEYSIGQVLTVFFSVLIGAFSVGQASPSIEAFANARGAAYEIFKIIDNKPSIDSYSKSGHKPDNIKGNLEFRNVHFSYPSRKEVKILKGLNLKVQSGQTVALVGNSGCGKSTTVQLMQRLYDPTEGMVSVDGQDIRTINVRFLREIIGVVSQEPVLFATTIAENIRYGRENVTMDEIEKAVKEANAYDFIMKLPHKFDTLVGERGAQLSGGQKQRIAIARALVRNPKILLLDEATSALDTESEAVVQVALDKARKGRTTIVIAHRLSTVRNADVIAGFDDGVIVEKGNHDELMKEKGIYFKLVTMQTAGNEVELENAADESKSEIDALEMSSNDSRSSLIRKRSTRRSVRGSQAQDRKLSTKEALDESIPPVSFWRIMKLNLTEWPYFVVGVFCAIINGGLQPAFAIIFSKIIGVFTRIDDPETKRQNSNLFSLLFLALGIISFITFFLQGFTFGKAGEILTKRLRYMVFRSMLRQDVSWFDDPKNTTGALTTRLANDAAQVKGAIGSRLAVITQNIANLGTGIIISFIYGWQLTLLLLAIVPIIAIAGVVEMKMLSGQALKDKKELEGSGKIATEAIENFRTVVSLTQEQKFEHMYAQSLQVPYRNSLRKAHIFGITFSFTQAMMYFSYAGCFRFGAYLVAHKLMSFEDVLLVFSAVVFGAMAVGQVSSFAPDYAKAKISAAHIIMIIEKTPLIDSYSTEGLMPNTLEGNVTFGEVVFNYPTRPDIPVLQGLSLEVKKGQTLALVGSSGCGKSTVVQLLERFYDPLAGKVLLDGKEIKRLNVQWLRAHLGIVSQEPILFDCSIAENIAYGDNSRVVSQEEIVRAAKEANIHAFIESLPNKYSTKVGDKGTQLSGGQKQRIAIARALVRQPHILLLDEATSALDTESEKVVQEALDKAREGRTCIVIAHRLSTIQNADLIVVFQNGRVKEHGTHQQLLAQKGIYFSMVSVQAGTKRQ

[5] = molecular target: T4, ATP-dependent translocase ABCB1; assay: as §3, with “ABCB1” for “ABCG2”, “MDR1” for “BCRP”, “17)” for “27)”; format: cell-based
Outline: (§4)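 MDR reversal assay with daunorubicin at 10 nM–10 µM, alone or with test compound at 0.5, 1, 5 or 10 µM. Resistant cells were ABCB1-overexpressing A2780/ADR or MDCK II MDR1, with sensitive A2780 or MDCK II cells as comparators. Resistance factor = resistant GI50 / sensitive GI50. EC50 was derived from resistance factors versus modulator concentration. Values are from ≥3 experiments in duplicate ± SEM.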

ABCB1 (P-gp) = ABCB1 (P-gp) (Homo sapiens, UniProt P08183); assay: Inhibition of ABCB1 in human A2780/ADR cells at 10 uM preincubated for 30 mins followed by calcein AM addition and measured at 60 secs time interval by fluorescence assay relative to cyclosporine A; format: cell-based; settings: probe calcein AM
Sequence of ABCB1 (P-gp) (P08183 whole entry): as above

[6] = Growth inhibition of MDCK2 cells co-expressing BCRP (unknown origin) after 72 hrs by MTT assay; format: ADME, cell-based, Canis lupus familiaris, MDCK-II; settings: dog; outline: as §1
[7] = Growth inhibition of human A2780/ADR cells incubated for 72 hrs by MTT assay; format: cell-based; outline: as §1
[8] = molecular target: T3, Broad substrate specificity ATP-binding cassette transporter ABCG2; assay: Inhibition of ABCG2 (unknown origin) expressed in MDCK2 cells co-expressing BCRP (unknown origin) assessed as effect on pheophorbide A accumulation pre-incubated for 20 mins followed by pheophorbide A addition and measured after 120 mins by flow cytometric analysis; format: cell-based; outline: as §2
[9] = molecular target: T4, ATP-dependent translocase ABCB1; assay: Reversal of ABCB1-mediated multidrug resistance in human A2780/ADR cells assessed as resistance factor by measuring [GI50(resistant cell line without or with compound)/ GI50(sensitive cell line)] at 10 uM incubated for 72 hrs by MTT assay (reference value: 49); format: cell-based; outline: as §4
[10] = molecular target: T4, ATP-dependent translocase ABCB1; assay: as §3, with “ABCB1” for “ABCG2”, “MDR1” for “BCRP”, “10” for “1”, “17)” for “27)”; format: cell-based; outline: as §4
[11] = Growth inhibition of human A2780 cells incubated for 72 hrs by MTT assay; format: cell-based; outline: as §1
[12] = molecular target: T3, Broad substrate specificity ATP-binding cassette transporter ABCG2; assay: Reversal of ABCG2-mediated multidrug resistance in human MCF-7/MX cells assessed as resistance factor by measuring [GI50(resistant cell line without or with compound)/ GI50(sensitive cell line)] at 5 uM incubated for 72 hrs by MTT assay (reference value: 789); format: cell-based
[13] = molecular target: T4, ATP-dependent translocase ABCB1; assay: as §3, with “ABCB1” for “ABCG2”, “MDR1” for “BCRP”, “0.5” for “1”, “17)” for “27)”; format: cell-based; outline: as §4
[14] = molecular target: T4, ATP-dependent translocase ABCB1; assay: Reversal of ABCB1-mediated multidrug resistance in human A2780/ADR cells assessed as resistance factor by measuring [GI50(resistant cell line without or with compound)/ GI50(sensitive cell line)] at 5 uM incubated for 72 hrs by MTT assay (reference value: 49); format: cell-based; outline: as §4
[15] = molecular target: T1, Multidrug resistance-associated protein 1; assay: as §3, with “ABCC1” for “ABCG2”, “MRP1” for “BCRP”, “0.5” for “1”, “7)” for “27)”; format: cell-based
[16] = molecular target: T4, ATP-dependent translocase ABCB1; assay: Reversal of ABCB1-mediated multidrug resistance in human A2780/ADR cells assessed as resistance factor by measuring [GI50(resistant cell line without or with compound)/ GI50(sensitive cell line)] at 0.5 uM incubated for 72 hrs by MTT assay (reference value: 49); format: cell-based; outline: as §4
[17] = molecular target: T3, Broad substrate specificity ATP-binding cassette transporter ABCG2; assay: Non-competitive inhibition of ABCG2 (unknown origin)-mediated pheophorbide A transport in MDCK2 cells co-expressing BCRP (unknown origin) at 0.178 to 1 uM by Lineweaver-Burk plot analysis; format: cell-based
Outline: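 Lineweaver-Burk kinetics of ABCG2-mediated pheophorbide A transport in transfected MDCK II BCRP cells. Pheophorbide A was used at 0.5, 0.6, 0.8, 1.0 and 1.5 µM. Inhibitor was used at 0.178, 0.316, 0.562 and 1.00 µM, with a zero-inhibitor control.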

CC1CCc2c(sc3nc(-c4cccnc4)nc(N4CCN(C(C(N)=O)c5ccccc5)CC4)c23)C1 (centres undefined)
GI50 at 72 h [1]: 25 µM | RatioGI50 [2]: 3.8 | inhibition at 2 h, 10 µM (ABCG2 (BCRP)): ≥ 20% | RatioGI50 [3]: 17 | IC50 [4]: 1.73 µM | RatioGI50 [5]: 4.3 | inhibition at 1 min, 10 µM (ABCB1 (P-gp)): ≥ 20% | GI50 at 72 h [6]: 16.4 µM | GI50 at 72 h [7]: 25.8 µM | IC50 [8]: 2.38 µM | RatioGI50 [9]: 4.1 | RatioGI50 [10]: 0.5 | GI50 at 72 h [11]: 24.6 µM | RatioGI50 [12]: 179 | RatioGI50 [13]: 7.1 | RatioGI50 [14]: 6.3 | RatioGI50 [15]: 4.7 | RatioGI50 [16]: 32 | inhibition (INH) [17]: Active
